The values below come from article PMC2606940 (The Journal of General Physiology, 2009).

For experiment [1], the target named is T1, CLC-0 E166C/E127Q mutant (E127Q/K519) (Torpedo marmorata, UniProt P21564, C212S/E127Q/E166C).
T1 sequence (P21564 1-805 E127Q/E166C/C212S): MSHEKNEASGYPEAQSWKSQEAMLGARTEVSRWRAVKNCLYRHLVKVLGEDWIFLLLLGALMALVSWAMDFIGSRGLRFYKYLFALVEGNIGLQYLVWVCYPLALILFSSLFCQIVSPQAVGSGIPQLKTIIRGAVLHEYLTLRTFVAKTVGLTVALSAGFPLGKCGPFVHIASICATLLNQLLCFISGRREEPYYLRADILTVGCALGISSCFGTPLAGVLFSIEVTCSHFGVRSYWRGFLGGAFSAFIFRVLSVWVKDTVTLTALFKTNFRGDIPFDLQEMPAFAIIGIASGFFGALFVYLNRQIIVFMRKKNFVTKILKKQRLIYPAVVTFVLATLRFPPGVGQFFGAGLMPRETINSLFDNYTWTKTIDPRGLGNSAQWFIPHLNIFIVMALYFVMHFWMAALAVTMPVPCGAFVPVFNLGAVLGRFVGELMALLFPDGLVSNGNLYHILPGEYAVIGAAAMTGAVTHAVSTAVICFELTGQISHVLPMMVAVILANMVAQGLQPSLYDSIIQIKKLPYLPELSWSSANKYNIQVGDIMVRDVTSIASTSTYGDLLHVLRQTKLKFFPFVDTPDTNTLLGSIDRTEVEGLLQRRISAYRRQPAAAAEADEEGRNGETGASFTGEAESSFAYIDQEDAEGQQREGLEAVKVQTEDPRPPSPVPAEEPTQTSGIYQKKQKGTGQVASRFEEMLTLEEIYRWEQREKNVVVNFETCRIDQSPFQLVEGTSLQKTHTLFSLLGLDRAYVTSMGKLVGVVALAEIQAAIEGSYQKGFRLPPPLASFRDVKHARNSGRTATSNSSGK
The class given is cell-based. As to conditions: for IC50: read-out: Apparent affinity (K1/2). The gist of the method:
(§1)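 CLC-0 mutants in the C212S background were transfected into HEK293 cells with lipofectamine and recorded 1–3 d later as excised inside-out patches. Both sides held 130 mM NaCl, 5 mM MgCl2, 10 mM HEPES and 1 mM EGTA, pH 7.4. CPA was perfused continuously onto the cytoplasmic face. Steady-state current over the last 10 ms was normalized to bracketing blocker-free controls and fitted to a Langmuir function for K1/2. Values are mean ± SEM of ~4–6 patches.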

Experiment [2] concerns the target T2, CLC-0 E166C/E127Q/K519E mutant (Torpedo marmorata, UniProt P21564, C212S/E127Q/E166C/K519E).
T2 sequence (P21564 1-805 E127Q/E166C/C212S/K519E): T1 sequence (P21564 1-805 E127Q/E166C/C212S) with K519E
The class given is cell-based. Particulars: read-out: Apparent affinity (K1/2). The gist of the method: as §1

For experiment [3], the target named is T3, CLC-0 E166A mutant (Torpedo marmorata, UniProt P21564, C212S/E166A).
T3 sequence (P21564 1-805 E166A/C212S): T1 sequence (P21564 1-805 E127Q/E166C/C212S) with Q127E, C166A
As to conditions: ref Traverso et al., 2003; cited from earlier work.

Where a chain is given by its changes, count along the chain named. Read-outs that look alike come from different tables or passages of the source. Some results are limits rather than exact numbers.

On to `O=C(O)COc1ccc(Cl)cc1` [CPA, p-chlorophenoxy acetate], for which the IC50 amounted to 491 ± 58 µM in experiment [1] (−40 mV); 228 ± 23 µM in experiment [1] (−60 mV); 113 ± 10 µM in experiment [1] (−80 mV); 57 ± 4 µM in experiment [1] (−100 mV); 33 ± 3 µM in experiment [1] (−120 mV); 21 ± 2 µM in experiment [1] (−140 mV). For the same compound, the IC50 in experiment [1] (−160 mV) is 15 ± 2 µM; in experiment [2] (−40 mV), 586 ± 52 µM; in experiment [2] (−60 mV), 327 ± 24 µM; in experiment [2] (−80 mV) it was 198 ± 14 µM; in experiment [2] (−100 mV), 123 ± 9 µM; in experiment [2] (−120 mV) it was 87 ± 6 µM. Besides, the IC50 in experiment [2] (−140 mV) amounted to 62 ± 5 µM; in experiment [2] (−160 mV), 44 ± 5 µM. Further, the apparent koff in experiment [1] (−160 mV) was 17.9 s⁻¹. For the same compound, the apparent kon in experiment [1] (−160 mV) came out at 760000 M⁻¹ s⁻¹. Moreover, the “CPA-blocking affinity of E166A relative to wild-type channel (higher)” value in experiment [3] is given as more than 100 fold.
